From ChEMBL document CHEMBL4325889, “Natural products hybrids: 3,5,4'-Trimethoxystilbene-5,6,7-trimethoxyflavone chimeric analogs as potential cytotoxic agents against diverse human cancer cells” (Eur J Med Chem, 2019)

Tests used:
Assay type in all cases: functional
HT-29 = assay: Growth inhibition of human HT-29 cells at 10 uM after 48 hrs by SRB assay relative to control; details: HT-29, 48 h, read-out: GI
Method in brief: (§1)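 Screened at the National Cancer Institute by the standard NCI protocol using the sulforhodamine B assay, which measures cellular protein. Single dose of 10 µM. Result is percent growth inhibition; values above 100% mean cell number fell below the initial population. Values are the average of duplicates.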

786-0 = assay: Growth inhibition of human 786-0 cells at 10 uM after 48 hrs by SRB assay relative to control; details: 786-0, 48 h, read-out: GI; method in brief: as §1
A549 = assay: Growth inhibition of human A549 cells at 10 uM after 48 hrs by SRB assay relative to control; details: A549, 48 h, read-out: GI; method in brief: as §1
HCT-116 = assay: Growth inhibition of human HCT116 cells at 10 uM after 48 hrs by SRB assay relative to control; details: HCT-116, 48 h, read-out: GI; method in brief: as §1
NCI/ADR-RES = assay: Growth inhibition of human NCI/ADR-RES cells at 10 uM after 48 hrs by SRB assay relative to control; details: read-out: GI; method in brief: as §1
SR = assay: Growth inhibition of human SR cells at 10 uM after 48 hrs by SRB assay relative to control; details: read-out: GI
Method in brief: (§2)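 NCI screen against its human cancer cell line panel by the standard NCI protocol, SRB protein stain. Single dose of 10 μM. Percent growth inhibition versus control; values above 100% mean the cell population fell below the starting number. Each value is the mean of duplicates.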

OVCAR-4 = assay: Growth inhibition of human OVCAR4 cells at 10 uM after 48 hrs by SRB assay relative to control; details: OVCAR-4, 48 h, read-out: GI; method in brief: as §1
SW-620 = assay: Growth inhibition of human SW620 cells at 10 uM after 48 hrs by SRB assay relative to control; details: SW-620, 48 h, read-out: GI; method in brief: as §2
HL-60(TB) = assay: Growth inhibition of human HL-60(TB) cells at 10 uM after 48 hrs by SRB assay relative to control; details: HL-60, 48 h, read-out: GI
Method in brief: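 Run at NCI under its standard single-dose protocol against a leukemia cell panel. Cells were exposed to 10 µM; growth was read by sulforhodamine B staining of cellular protein and expressed as % growth inhibition versus untreated control. Values above 100% mean the cell population fell below the starting count (cytocidal). Each value is the average of duplicates.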

MDA-MB-468 = assay: Growth inhibition of human MDA-MB-468 cells at 10 uM after 48 hrs by SRB assay relative to control; details: MDA-MB-468, 48 h, read-out: GI; method in brief: as §1
U-251 = assay: Growth inhibition of human U251 cells at 10 uM after 48 hrs by SRB assay relative to control; details: U-251, 48 h, read-out: GI; method in brief: as §2
SN12C = assay: Growth inhibition of human SN12C cells at 10 uM after 48 hrs by SRB assay relative to control; details: read-out: GI; method in brief: as §1
MOLT-4 = assay: Growth inhibition of human MOLT4 cells at 10 uM after 48 hrs by SRB assay relative to control; details: MOLT-4, 48 h, read-out: GI; method in brief: as §1
SNB-19 = assay: Growth inhibition of human SNB19 cells at 10 uM after 48 hrs by SRB assay relative to control; details: SNB-19, 48 h, read-out: GI; method in brief: as §2
SNB-75 = assay: Growth inhibition of human SNB75 cells at 10 uM after 48 hrs by SRB assay relative to control; details: SNB-75, 48 h, read-out: GI; method in brief: as §2
Malme-3M = assay: Growth inhibition of human MALME-3M cells at 10 uM after 48 hrs by SRB assay relative to control; details: read-out: GI; method in brief: as §1
BT-549 = assay: Growth inhibition of human BT549 cells at 10 uM after 48 hrs by SRB assay relative to control; details: BT-549, 48 h, read-out: GI; method in brief: as §1
MDA-MB-435 = assay: Growth inhibition of human MDA-MB-435 cells at 10 uM after 48 hrs by SRB assay relative to control; details: MDA-MB-435, 48 h, read-out: GI; method in brief: as §1
SK-MEL-5 = assay: Growth inhibition of human SK-MEL-5 cells at 10 uM after 48 hrs by SRB assay relative to control; details: SK-MEL-5, 48 h, read-out: GI; method in brief: as §1
UACC-62 = assay: Growth inhibition of human UACC62 cells at 10 uM after 48 hrs by SRB assay relative to control; details: UACC-62, 48 h, read-out: GI; method in brief: as §2
COLO 205 = assay: Growth inhibition of human COLO205 cells at 10 uM after 48 hrs by SRB assay relative to control; details: COLO 205, 48 h, read-out: GI; method in brief: as §1
TK-10 = assay: Growth inhibition of human TK10 cells at 10 uM after 48 hrs by SRB assay relative to control; details: TK-10, 48 h, read-out: GI; method in brief: as §2
HOP-92 = assay: Growth inhibition of human HOP92 cells at 10 uM after 48 hrs by SRB assay relative to control; details: HOP-92, 48 h, read-out: GI; method in brief: as §1
HCC 2998 = assay: Growth inhibition of human HCC2998 cells at 10 uM after 48 hrs by SRB assay relative to control; details: HCC 2998, 48 h, read-out: GI; method in brief: as §1
UO-31 = assay: Growth inhibition of human UO31 cells at 10 uM after 48 hrs by SRB assay relative to control; details: UO-31, 48 h, read-out: GI; method in brief: as §2
Hs-578T = assay: Growth inhibition of human Hs 578T cells at 10 uM after 48 hrs by SRB assay relative to control; details: read-out: GI; method in brief: as §1
OVCAR-3 = assay: Growth inhibition of human OVCAR3 cells at 10 uM after 48 hrs by SRB assay relative to control; details: OVCAR-3, 48 h, read-out: GI; method in brief: as §1
PC-3 = assay: Growth inhibition of human PC3 cells at 10 uM after 48 hrs by SRB assay relative to control; details: PC-3, 48 h, read-out: GI; method in brief: as §1
SF-539 = assay: Growth inhibition of human SF539 cells at 10 uM after 48 hrs by SRB assay relative to control; details: SF-539, 48 h, read-out: GI; method in brief: as §1
NCI-H522 = assay: Growth inhibition of human NCI-H522 cells at 10 uM after 48 hrs by SRB assay relative to control; details: NCI-H522, 48 h, read-out: GI; method in brief: as §1
HOP-62 = assay: Growth inhibition of human HOP62 cells at 10 uM after 48 hrs by SRB assay relative to control; details: HOP-62, 48 h, read-out: GI; method in brief: as §1
SK-MEL-2 = assay: Growth inhibition of human SK-MEL-2 cells at 10 uM after 48 hrs by SRB assay relative to control; details: SK-MEL-2, 48 h, read-out: GI; method in brief: as §1
K562 = assay: Growth inhibition of human K562 cells at 10 uM after 48 hrs by SRB assay relative to control; details: K562, 48 h, read-out: GI; method in brief: as §1

| SMILES | inhibition of growth at 10 µM (HT-29) [%] | inhibition of growth at 10 µM (786-0) [%] | inhibition of growth at 10 µM (A549) [%] | inhibition of growth at 10 µM (HCT-116) [%] | inhibition of growth at 10 µM (NCI/ADR-RES) [%] | inhibition of growth at 10 µM (OVCAR-4) [%] | inhibition of growth at 10 µM (SW-620) [%] | inhibition of growth at 10 µM (HL-60(TB)) [%] | inhibition of growth at 10 µM (MDA-MB-468) [%] | inhibition of growth at 10 µM (U-251) [%] | inhibition of growth at 10 µM (SN12C) [%] | inhibition of growth at 10 µM (MOLT-4) [%] | inhibition of growth at 10 µM (SNB-19) [%] | inhibition of growth at 10 µM (SNB-75) [%] | inhibition of growth at 10 µM (Malme-3M) [%] | inhibition of growth at 10 µM (BT-549) [%] | inhibition of growth at 10 µM (MDA-MB-435) [%] | inhibition of growth at 10 µM (SK-MEL-5) [%] | inhibition of growth at 10 µM (UACC-62) [%] | inhibition of growth at 10 µM (TK-10) [%] | other results |
| --- | --- | --- | --- | --- | --- | --- | --- | --- | --- | --- | --- | --- | --- | --- | --- | --- | --- | --- | --- | --- | --- |
| Cc1ccc(NC(=O)c2ccc(CN3CCN(C)CC3)cc2)cc1Nc1nccc(-c2cccnc2)n1 [IMATINIB] | 47.1 | 5 | 3.8 | 18.6 | -0.5 | -0.1 | -10 | -6.8 | 29.1 | 10.6 | 6 | 18 | -12.2 | 0.6 | -13.7 | -5 | 7.4 | 22.3 | 7.7 | -10 | inhibition of growth at 10 µM (SR): 14.6%; inhibition of growth at 10 µM (COLO 205): -1.1%; inhibition of growth at 10 µM (HOP-92): 43.7%; inhibition of growth at 10 µM (HCC 2998): -22%; inhibition of growth at 10 µM (UO-31): 7.6%; inhibition of growth at 10 µM (Hs-578T): 9.9%; inhibition of growth at 10 µM (OVCAR-3): -10.3%; inhibition of growth at 10 µM (PC-3): 10.6%; inhibition of growth at 10 µM (SF-539): 24.5% |
| COc1ccccc1C(=O)Nc1cccc(-c2cc(=O)c3c(OC)c(OC)c(OC)cc3o2)c1 | 75.4 | 54.7 | 51.8 | 63.3 | 41.8 | 41 | 36.6 | 42.3 | 60.8 | 61 | 59 | 71.2 | 63.8 | 16.8 | 34.5 | 54.1 | 56.5 | 75 | 56.9 | 46.6 | inhibition of growth at 10 µM (NCI-H522): 55.7%; inhibition of growth at 10 µM (HOP-62): 42.2%; inhibition of growth at 10 µM (HOP-92): 100%; inhibition of growth at 10 µM (HCC 2998): 32.2%; inhibition of growth at 10 µM (UO-31): 84.8%; inhibition of growth at 10 µM (Hs-578T): 76.4%; inhibition of growth at 10 µM (SK-MEL-2): 68.8%; inhibition of growth at 10 µM (OVCAR-3): 48.6%; inhibition of growth at 10 µM (PC-3): 70%; inhibition of growth at 10 µM (K562): 63.6%; inhibition of growth at 10 µM (SF-539): 36.2% |
| COc1cccc(C(=O)Nc2cccc(-c3cc(=O)c4c(OC)c(OC)c(OC)cc4o3)c2)c1 | 53.6 | 47.2 | 44.1 | 46.4 | 34.5 | 37.7 | 22.8 | 14.8 | 5.72 | 36.2 | 38.7 | 53.3 | 29.6 | 32.6 | 12.8 | 42.5 | 23.4 | 39.4 | 41.1 | 17.2 | inhibition of growth at 10 µM (NCI-H522): 58.4%; inhibition of growth at 10 µM (HOP-62): 30.2%; inhibition of growth at 10 µM (HOP-92): 51.8%; inhibition of growth at 10 µM (HCC 2998): 19.5%; inhibition of growth at 10 µM (UO-31): 66.7%; inhibition of growth at 10 µM (Hs-578T): 43.2%; inhibition of growth at 10 µM (SK-MEL-2): 38.1%; inhibition of growth at 10 µM (OVCAR-3): 24.6%; inhibition of growth at 10 µM (PC-3): 48.8%; inhibition of growth at 10 µM (K562): 62%; inhibition of growth at 10 µM (SF-539): 33.7% |
